Laboratory results reported in PMC9669183 (British journal of pharmacology, 2022).
Read-outs that look alike come from different tables or passages of the source.

Key:
[1] = target: T1, α1β2γ2L GABAAR (Rattus norvegicus, UniProt P18508+P62813+P63138, INS375LLRMFSFK); assay type: cell-based; details: for potentiation of the response to low GABA (% of control): 50 μM α7-PAM, 2-5 μM GABA (PA<0.10), 100% = no effect, mean±SEM; for free energy change (ΔG) towards stabilizing the active state: co-agonist concerted transition model
[2] = target: T1, α1β2γ2L GABAAR; assay: Drug combination; assay type: cell-based; details: for observed PA in the presence of R(+)-etomidate+α7-PAM / predicted PA for R(+)-etomidate+α7-PAM, distinct site model / predicted PA for R(+)-etomidate+α7-PAM, same site model: 50 μM α7-PAM
[3] = target: α1β2(N265M)γ2L GABAAR (Rattus norvegicus, UniProt P18508+P62813+P63138, INS375LLRMFSFK/N289M); assay: Potentiation of low GABA response, mutant receptor in oocytes; assay type: cell-based; details: 50 μM; low GABA PA<0.10; mean±SEM
[4] = target: α1β2(M286W)γ2L GABAAR (Rattus norvegicus, UniProt P18508+P62813+P63138, INS375LLRMFSFK/M310W); assay: as above; assay type: cell-based; details: 50 μM; low GABA PA<0.10; mean±SEM
[5] = target: α1β2γ2L(I242C) GABAAR (Rattus norvegicus, UniProt P18508+P62813+P63138, I280C/INS375LLRMFSFK); assay: as above; assay type: cell-based; details: 50 μM; low GABA PA<0.10; mean±SEM
[6] = target: T2, α1β3γ2L GABAAR (Homo sapiens, UniProt P14867+P18507+P28472); assay: Potentiation of low GABA response, oocytes; assay type: cell-based; details: 50 μM; low GABA PA<0.10; mean±SEM
[7] = target: α4β2δ GABAA receptor (Homo sapiens, UniProt O14764+P47870+P48169); assay: Effect on α4β2δ receptor during long drug applications, oocytes; assay type: cell-based
α4β2δ GABAA receptor, sequence (P48169 36-554): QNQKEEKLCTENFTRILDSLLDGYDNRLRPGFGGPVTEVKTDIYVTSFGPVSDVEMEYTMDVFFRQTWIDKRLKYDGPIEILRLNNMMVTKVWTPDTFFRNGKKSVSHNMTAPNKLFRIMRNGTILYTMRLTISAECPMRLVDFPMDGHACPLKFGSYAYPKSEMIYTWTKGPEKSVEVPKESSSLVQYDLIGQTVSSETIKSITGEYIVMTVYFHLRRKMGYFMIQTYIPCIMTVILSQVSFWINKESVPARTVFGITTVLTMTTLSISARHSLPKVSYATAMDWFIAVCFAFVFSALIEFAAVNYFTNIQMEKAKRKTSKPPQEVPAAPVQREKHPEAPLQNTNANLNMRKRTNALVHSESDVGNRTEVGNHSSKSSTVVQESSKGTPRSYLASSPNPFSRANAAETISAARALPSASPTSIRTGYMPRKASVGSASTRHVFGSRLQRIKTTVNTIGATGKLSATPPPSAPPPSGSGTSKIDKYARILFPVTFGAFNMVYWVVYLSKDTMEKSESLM
α4β2δ GABAA receptor, sequence (P47870 25-512 limits assumed): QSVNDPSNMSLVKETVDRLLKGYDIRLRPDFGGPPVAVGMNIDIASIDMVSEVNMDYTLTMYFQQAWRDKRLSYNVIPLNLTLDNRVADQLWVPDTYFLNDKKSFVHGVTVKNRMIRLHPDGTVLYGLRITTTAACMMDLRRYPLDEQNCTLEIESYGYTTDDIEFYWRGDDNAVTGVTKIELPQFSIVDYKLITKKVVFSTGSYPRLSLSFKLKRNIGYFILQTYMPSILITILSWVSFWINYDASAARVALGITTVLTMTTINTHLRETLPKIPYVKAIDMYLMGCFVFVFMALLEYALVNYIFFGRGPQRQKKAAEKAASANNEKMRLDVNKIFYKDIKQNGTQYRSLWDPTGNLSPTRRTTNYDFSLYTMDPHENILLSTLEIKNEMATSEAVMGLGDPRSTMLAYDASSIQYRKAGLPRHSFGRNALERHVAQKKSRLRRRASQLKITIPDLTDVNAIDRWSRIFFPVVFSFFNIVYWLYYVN
α4β2δ GABAA receptor, sequence (O14764 25-452): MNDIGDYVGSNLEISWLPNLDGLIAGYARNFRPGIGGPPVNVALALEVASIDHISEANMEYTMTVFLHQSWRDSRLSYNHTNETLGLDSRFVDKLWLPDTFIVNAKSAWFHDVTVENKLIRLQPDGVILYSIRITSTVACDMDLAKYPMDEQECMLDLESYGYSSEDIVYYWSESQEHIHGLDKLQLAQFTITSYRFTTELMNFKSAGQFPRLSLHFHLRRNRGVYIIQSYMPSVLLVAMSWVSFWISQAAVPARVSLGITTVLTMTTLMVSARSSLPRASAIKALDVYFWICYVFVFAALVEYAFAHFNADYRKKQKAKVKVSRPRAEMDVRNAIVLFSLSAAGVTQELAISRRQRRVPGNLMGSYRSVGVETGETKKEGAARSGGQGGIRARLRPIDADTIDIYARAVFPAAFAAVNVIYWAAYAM
Summary of the method: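 Human α4β2δ GABAA receptors were expressed in Xenopus laevis oocytes by injecting 3.5-6 ng total cRNA per oocyte. Oocytes were held 1-2 days in ND96 (pH 7.4) with Na pyruvate and antibiotics. Currents were recorded by two-electrode voltage clamp.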

[8] = target: α1β2γ2L(S280C) GABAAR (Rattus norvegicus, UniProt P18508+P62813+P63138, INS375LLRMFSFK/S318C); assay: Potentiation of low GABA response, mutant receptor in oocytes; assay type: cell-based; details: 50 μM; low GABA PA<0.10; mean±SEM
[9] = target: α1(Q241L)β2γ2L GABAAR (Rattus norvegicus, UniProt P18508+P62813+P63138, INS375LLRMFSFK/Q268L); assay: as above; assay type: cell-based; details: 50 μM; low GABA PA<0.10; mean±SEM
[10] = target: α1β3(L231C)γ2L GABAAR (Homo sapiens, UniProt P14867+P18507+P28472, L256C); assay: as above; assay type: cell-based; details: 50 μM; low GABA PA<0.10; mean±SEM
[11] = target: α1(M236C)β2γ2L GABAAR (Rattus norvegicus, UniProt P18508+P62813+P63138, INS375LLRMFSFK/M262C); assay: as above; assay type: cell-based; details: 50 μM; low GABA PA<0.10; mean±SEM
[12] = target: T1, α1β2γ2L GABAAR; assay: Direct activation, two-electrode voltage clamp in Xenopus oocytes; assay type: cell-based; details: 50 μM α7-PAM; n=5 oocytes/drug; mean±SEM
[13] = tested on: binary αβ GABAA receptors (α1β2, α1β3); assay: Potentiation of binary αβ receptors compared with ternary αβγ, oocytes; assay type: cell-based
[14] = target: T1, α1β2γ2L GABAAR; assay: Potentiation of receptors activated by allosteric agonists; assay type: cell-based; details: 50 μM α7-PAM; for potentiation of currents elicited by propofol (% of control): 10 μM propofol; for potentiation of the response to phenobarbital (% of control): 1 mM phenobarbital, n=5; for potentiation of the peak response to R(+)-etomidate (% of control): 2-4 μM R(+)-etomidate
[15] = tested on: α4β2 nicotinic receptor; details: at high μM concentrations; ref Arias et al., 2011; Timmermann et al., 2007; cited from earlier work
[16] = target: T2, α1β3γ2L GABAAR; assay type: binding; details: for direct effect on fluorescence from α1β3γ2L-bound Gzn-OG (orthosteric site): 3-100 μM α7-PAM, no GABA
[17] = tested on: α3β4 nicotinic receptor; details: at high μM concentrations; ref Arias et al., 2011; Timmermann et al., 2007; cited from earlier work
[18] = target: α1β2γ2L(L246C) GABAAR (Rattus norvegicus, UniProt P18508+P62813+P63138, INS375LLRMFSFK/L284C); assay: Potentiation of low GABA response, mutant receptor in oocytes; assay type: cell-based; details: 50 μM; low GABA PA<0.10; mean±SEM
[19] = target: T1, α1β2γ2L GABAAR; assay: Modulation of steady-state response to saturating GABA, Xenopus oocytes; assay type: cell-based; details: 50 μM α7-PAM; 1 mM GABA
[20] = target: α1β3(M227C)γ2L GABAAR (Homo sapiens, UniProt P14867+P18507+P28472, M252C); assay: Potentiation of low GABA response, mutant receptor in oocytes; assay type: cell-based; details: 50 μM; low GABA PA<0.10; mean±SEM
[21] = target: α1(L232C)β2γ2L GABAAR (Rattus norvegicus, UniProt P18508+P62813+P63138, INS375LLRMFSFK/L258C); assay: as above; assay type: cell-based; details: 50 μM; low GABA PA<0.10; mean±SEM
[22] = target: α1(A291W)β2γ2L GABAAR (Rattus norvegicus, UniProt P18508+P62813+P63138, A317W/INS375LLRMFSFK); assay: as above; assay type: cell-based; details: 50 μM; low GABA PA<0.10; mean±SEM
[23] = 0.5 μM GABA+20 μM NS-1738+25 μM PAM-2

| SMILES | Potentiation (% of control), α1β2(N265M)γ2L [3] | Potentiation (% of control), α1β2(M286W)γ2L [4] | Potentiation (% of control), α1β2γ2L(I242C) [5] | Potentiation (% of control), α1β3γ2L [6] | effect on the α4β2δ receptor [7] | Potentiation (% of control), α1β2γ2L(S280C) [8] | Potentiation (% of control), α1(Q241L)β2γ2L [9] | Potentiation (% of control), α1β3(L231C)γ2L [10] | Potentiation (% of control), α1(M236C)β2γ2L [11] | direct activation: response as % of the peak response to 1 mM GABA+50 μM propofol [12] [%] | magnitude of potentiation in binary αβ vs ternary αβγ receptors [13] | potentiation of currents elicited by propofol (% of control) [14] | potentiation of the response to phenobarbital (% of control) [14] | potentiation of the peak response to R(+)-etomidate (% of control) [14] | effect on the heteromeric α4β2 nicotinic receptor [15] | decrease in GABA Ki between 0 (control) and 100 μM α7-PAM [16] [fold] | direct effect on fluorescence from α1β3γ2L-bound Gzn-OG (orthosteric site) [16] | effect on the heteromeric α3β4 nicotinic receptor [17] | potentiation of the response to low GABA (% of control) [1] | free energy change (ΔG) towards stabilizing the active state [1] [kcal/mol] | other results |
| --- | --- | --- | --- | --- | --- | --- | --- | --- | --- | --- | --- | --- | --- | --- | --- | --- | --- | --- | --- | --- | --- |
| NCCCC(=O)O [GABA, γ-aminobutyric acid] | – | – | – | – | – | – | – | – | – | – | – | – | – | – | – | – | – | – | – | – | PA of response to GABA alone ([1]; 2-5 μM GABA (EC6-7)): 0.05-0.06; PA of response to GABA alone ([2]; 0.5 μM GABA, n=5): 0.039±0.013 |
| O=C(Nc1cc(Cl)ccc1O)Nc1cc(C(F)(F)F)ccc1Cl [NS-1738, N-(5-Cl-2-hydroxyphenyl)-N’-[2-Cl-5-(trifluoromethyl)phenyl]-urea] | 426 ± 61% of control | 613 ±91% % of control | 376 ±35% of control | 301 ± 12% of control | inhibited | 344 ± 60% of control | 491 ± 45% of control | 217 ± 36% of control | 181 ± 15% % of control | 0.86±0.51 | similar | 145±11 % of control | 431±52 % of control | 125±8 % of control | inhibit | 25 | do not modify fluorescence | inhibit | 383±38 % of control | -1.29 | Potentiation (% of control), α1β2γ2L(L246C) [18]: 262 ± 25% of control; steady-state response to saturating GABA in presence of α7-PAM (% of control) [19]: 44±8 % of control; Potentiation (% of control), α1β3(M227C)γ2L [20]: 322 ± 40% of control; Potentiation (% of control), α1(L232C)β2γ2L [21]: 357 ± 55% of control; PA of response to GABA+NS-1738 ([2]; 0.5 μM GABA+20 μM NS-1738): 0.153±0.043; observed PA in the presence of R(+)-etomidate+α7-PAM [2]: 0.068±0.022; predicted PA for R(+)-etomidate+α7-PAM, distinct site model [2]: 0.253±0.055; predicted PA for R(+)-etomidate+α7-PAM, same site model [2]: 0.007±0.002; PA of response to low GABA+NS-1738 ([2]; 0.1-0.5 μM GABA+10 μM NS-1738, 5 oocytes): 0.084±0.028; Potentiation (% of control), α1(A291W)β2γ2L [22]: 199 ± 22% % of control |
| Cc1ccc(NC(=O)/C=C/c2ccco2)cc1 [PAM-2, (E)-3-(furan-2-yl)-N-(p-tolyl)-acrylamide] | 124 ± 6% % of control | 181 ± 12% % of control | 189 ± 11% % of control | 176 ± 12% % of control | inhibited | 233 ± 16% of control | 382 ± 29% of control | 153 ± 11% of control | 176 ± 11% % of control | 0.70±0.19 | similar | 123±9 % of control | 103±6 % of control | 140±17 % of control | inhibit | 3.8 | do not modify fluorescence | inhibit | 300 ± 43 % of control | -0.76 | EC50 [1]: 26 ± 8 µM; Kd [1]: 24.8 ± 10.5 µM; Potentiation (% of control), α1β2γ2L(L246C) [18]: 147 ± 7% % of control; steady-state response to saturating GABA in presence of α7-PAM (% of control) [19]: 70±4 % of control; Potentiation (% of control), α1β3(M227C)γ2L [20]: 163 ± 12% of control; Potentiation (% of control), α1(L232C)β2γ2L [21]: 197 ± 8% % of control; calculated PA for GABA+NS-1738+PAM-2, distinct site model [2, 23]: 0.267±0.065; calculated PA for GABA+NS-1738+PAM-2, same site model [2, 23]: 0.146±0.043; observed PA of response to GABA+NS-1738+PAM-2 [2, 23]: 0.158±0.044; observed PA in the presence of R(+)-etomidate+α7-PAM [2]: 0.050±0.013; predicted PA for R(+)-etomidate+α7-PAM, distinct site model [2]: 0.097±0.030; predicted PA for R(+)-etomidate+α7-PAM, same site model [2]: 0.008±0.002; Potentiation (% of control), α1(A291W)β2γ2L [22]: 130 ± 7% % of control |
